Laboratory results published in ChEMBL document CHEMBL1143573, “Synthesis and structure-activity relationships of a new model of arylpiperazines. 8. Computational simulation of ligand-receptor interaction of 5-HT(1A)R agonists with selectivity over alpha1-adrenoceptors” (J Med Chem, 2005).

Legend:
[1] = biological target: T1, Adrenergic receptor alpha-1 (Rattus norvegicus, UniProt P15823+P23944+P43140); test: In vitro inhibition of [3H]prazosin binding to Alpha-1 adrenergic receptor in rat cerebral cortex membranes; assay type: cell membranes, Membrane
T1 sequence (P15823 whole entry): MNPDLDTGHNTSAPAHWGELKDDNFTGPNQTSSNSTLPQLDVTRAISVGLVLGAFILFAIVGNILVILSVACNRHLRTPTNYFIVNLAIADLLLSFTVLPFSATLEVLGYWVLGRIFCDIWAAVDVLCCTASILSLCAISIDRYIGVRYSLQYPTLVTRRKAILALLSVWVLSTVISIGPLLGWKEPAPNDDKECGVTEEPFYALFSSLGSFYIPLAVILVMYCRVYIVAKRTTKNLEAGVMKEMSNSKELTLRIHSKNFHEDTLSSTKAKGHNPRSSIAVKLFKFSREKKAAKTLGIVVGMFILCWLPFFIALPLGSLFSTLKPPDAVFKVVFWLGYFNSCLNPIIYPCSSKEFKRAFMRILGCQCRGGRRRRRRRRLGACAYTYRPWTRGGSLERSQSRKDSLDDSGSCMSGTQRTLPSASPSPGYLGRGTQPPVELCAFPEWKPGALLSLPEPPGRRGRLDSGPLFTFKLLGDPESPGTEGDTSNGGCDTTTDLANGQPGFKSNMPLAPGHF
T1 sequence (P23944 whole entry): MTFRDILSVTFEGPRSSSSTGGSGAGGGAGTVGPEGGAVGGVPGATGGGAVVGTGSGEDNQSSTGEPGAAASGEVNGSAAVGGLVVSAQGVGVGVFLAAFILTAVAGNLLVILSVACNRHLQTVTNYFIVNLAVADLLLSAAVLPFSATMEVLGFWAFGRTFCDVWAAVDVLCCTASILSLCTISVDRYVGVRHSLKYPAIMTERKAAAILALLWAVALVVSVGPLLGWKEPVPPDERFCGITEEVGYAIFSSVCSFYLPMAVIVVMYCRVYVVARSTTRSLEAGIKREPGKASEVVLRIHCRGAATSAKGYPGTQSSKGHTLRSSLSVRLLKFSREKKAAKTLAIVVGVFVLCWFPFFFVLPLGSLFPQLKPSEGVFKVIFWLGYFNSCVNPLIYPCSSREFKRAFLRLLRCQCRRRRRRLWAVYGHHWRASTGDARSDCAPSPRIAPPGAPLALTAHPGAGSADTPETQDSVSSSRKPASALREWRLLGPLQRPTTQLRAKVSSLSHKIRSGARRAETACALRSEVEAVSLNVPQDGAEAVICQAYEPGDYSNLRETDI
T1 sequence (P43140 whole entry): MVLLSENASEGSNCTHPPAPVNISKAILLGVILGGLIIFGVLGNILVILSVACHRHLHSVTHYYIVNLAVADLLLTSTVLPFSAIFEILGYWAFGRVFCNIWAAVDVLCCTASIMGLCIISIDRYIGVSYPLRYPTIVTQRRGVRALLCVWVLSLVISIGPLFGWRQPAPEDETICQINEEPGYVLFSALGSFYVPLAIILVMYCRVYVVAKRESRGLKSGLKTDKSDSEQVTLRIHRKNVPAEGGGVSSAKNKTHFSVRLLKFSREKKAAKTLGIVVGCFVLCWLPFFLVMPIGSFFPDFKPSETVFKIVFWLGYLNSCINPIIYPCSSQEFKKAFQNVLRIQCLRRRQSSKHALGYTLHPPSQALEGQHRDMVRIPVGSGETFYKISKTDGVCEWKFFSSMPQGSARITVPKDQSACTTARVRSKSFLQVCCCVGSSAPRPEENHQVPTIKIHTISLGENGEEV
Method in brief: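 Rat cerebral cortex membranes (about 250 µg protein) in 50 mM Tris-HCl with 10 mM MgCl2, pH 7.4. Incubated 30 min at 25 °C with 0.2 nM [3H]prazosin and six competitor concentrations. Nonspecific binding with 10 µM phentolamine. Compounds screened at 10^-6 M, curves run if displacement exceeded 55%. Triplicates, 2-4 experiments; Ki by Cheng-Prusoff.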

[2] = biological target: T2, 5-hydroxytryptamine receptor 1A (Rattus norvegicus, UniProt P19327); test: In vitro inhibition of [3H]8-OH-DPAT binding to 5-hydroxytryptamine 1A receptor in rat cerebral cortex membranes; assay type: cell membranes, Membrane
T2 sequence (P19327 whole entry): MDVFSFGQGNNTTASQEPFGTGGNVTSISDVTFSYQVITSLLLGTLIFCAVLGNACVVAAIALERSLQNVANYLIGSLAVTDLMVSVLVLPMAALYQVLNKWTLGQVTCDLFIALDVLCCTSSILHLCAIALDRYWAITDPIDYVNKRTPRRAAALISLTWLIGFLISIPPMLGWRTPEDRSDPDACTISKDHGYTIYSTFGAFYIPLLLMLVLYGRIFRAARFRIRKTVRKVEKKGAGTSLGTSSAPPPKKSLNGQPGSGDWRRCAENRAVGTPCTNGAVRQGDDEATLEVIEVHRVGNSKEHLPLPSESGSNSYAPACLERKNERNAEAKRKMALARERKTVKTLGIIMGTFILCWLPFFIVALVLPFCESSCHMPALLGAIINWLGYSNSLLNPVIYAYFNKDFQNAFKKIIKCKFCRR
Method in brief: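 Rat cerebral cortex membranes (about 1 mg protein) incubated 15 min at 37 °C with 0.6 nM [3H]-8-OH-DPAT in 50 mM Tris-HCl, pH 7.4, containing 10 nM clonidine and 30 nM prazosin. Nonspecific binding with 10 µM 5-HT. Compounds screened at 10^-6 M; curves run if displacement exceeded 55%. Filtration, scintillation counting, triplicates, 2-4 experiments; Ki by Cheng-Prusoff.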

D(2) dopamine receptor = D(2) dopamine receptor (Rattus norvegicus, UniProt P61169); test: In vitro inhibition of [3H]-raclopride binding to Dopamine receptor D2 in rat striatum membranes; assay type: cell membranes, Membrane
Chain of D(2) dopamine receptor (P61169 whole entry): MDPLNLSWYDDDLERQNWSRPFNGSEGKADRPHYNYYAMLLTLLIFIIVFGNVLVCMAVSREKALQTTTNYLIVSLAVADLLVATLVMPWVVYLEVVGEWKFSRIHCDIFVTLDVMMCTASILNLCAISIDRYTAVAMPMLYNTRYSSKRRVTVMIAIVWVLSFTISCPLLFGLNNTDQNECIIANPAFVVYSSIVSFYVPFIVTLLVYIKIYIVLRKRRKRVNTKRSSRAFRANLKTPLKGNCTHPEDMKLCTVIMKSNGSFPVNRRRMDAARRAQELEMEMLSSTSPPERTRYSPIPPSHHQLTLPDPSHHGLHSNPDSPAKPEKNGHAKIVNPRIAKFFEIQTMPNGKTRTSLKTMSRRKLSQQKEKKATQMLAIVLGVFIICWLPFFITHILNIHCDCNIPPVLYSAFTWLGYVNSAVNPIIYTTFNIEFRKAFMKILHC
Method in brief: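 Male Sprague-Dawley rat striatum membranes (125-150 µg protein) incubated 60 min at 25 °C with 0.8 nM [3H]raclopride and six competitor concentrations. Nonspecific binding with 1 µM (+)-butaclamol. GF/B filtration, scintillation counting, triplicates. Ki by Cheng-Prusoff.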

[3] = biological target: 5-hydroxytryptamine receptor 2A (Rattus norvegicus, UniProt P14842); test: In vitro inhibition of [3H]ketanserin binding to 5-hydroxytryptamine 2A receptor in rat cerebral frontal cortex membranes; assay type: cell membranes, Membrane
Chain of 5-hydroxytryptamine receptor 2A (P14842 whole entry): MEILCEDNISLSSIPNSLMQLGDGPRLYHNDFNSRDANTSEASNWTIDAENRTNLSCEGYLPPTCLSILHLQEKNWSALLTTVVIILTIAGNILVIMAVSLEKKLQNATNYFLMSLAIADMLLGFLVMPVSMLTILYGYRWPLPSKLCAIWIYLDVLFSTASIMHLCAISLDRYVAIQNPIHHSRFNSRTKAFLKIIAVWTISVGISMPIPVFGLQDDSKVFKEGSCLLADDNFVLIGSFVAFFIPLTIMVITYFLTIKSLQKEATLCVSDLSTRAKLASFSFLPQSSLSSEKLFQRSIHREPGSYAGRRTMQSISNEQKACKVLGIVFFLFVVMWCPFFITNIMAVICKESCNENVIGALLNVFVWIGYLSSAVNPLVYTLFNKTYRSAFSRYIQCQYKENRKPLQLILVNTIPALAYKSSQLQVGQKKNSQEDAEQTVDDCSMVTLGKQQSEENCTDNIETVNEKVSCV
Method in brief: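 Rat frontal cortex membranes were incubated 15 min at 37 °C with 0.4 nM [3H]ketanserin. Nonspecific binding with 1 µM cinanserin. Filtration, scintillation counting, triplicates; Ki by Cheng-Prusoff.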

[4] = biological target: T3, 5-hydroxytryptamine receptor 1A (Homo sapiens, UniProt P08908); test: (§1) Inhibition of forskolin-induced increase in cAMP in human 5-hydroxytryptamine 1A receptor expressed HeLa cells; assay type: functional, cell-based
T3 sequence (P08908 whole entry): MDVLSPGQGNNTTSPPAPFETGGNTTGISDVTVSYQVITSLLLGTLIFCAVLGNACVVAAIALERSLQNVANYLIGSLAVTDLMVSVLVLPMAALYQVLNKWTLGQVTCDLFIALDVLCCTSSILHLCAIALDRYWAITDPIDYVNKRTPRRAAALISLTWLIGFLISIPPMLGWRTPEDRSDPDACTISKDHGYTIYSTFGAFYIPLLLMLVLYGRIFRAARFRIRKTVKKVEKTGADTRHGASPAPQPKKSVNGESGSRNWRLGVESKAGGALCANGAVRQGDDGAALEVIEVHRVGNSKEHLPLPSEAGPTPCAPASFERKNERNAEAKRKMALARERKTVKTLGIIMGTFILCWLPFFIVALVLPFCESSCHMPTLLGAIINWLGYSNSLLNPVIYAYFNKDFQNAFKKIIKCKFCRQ
Method in brief: (§2)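 HeLa cells stably expressing human 5-HT1A (HA 6) were plated 48 h ahead. Cells treated 10 min at 37 °C, 5% CO2, with 0.5 mM IBMX, 10 µM forskolin and compound (10-9-10-5 M), then lysed in 65% ethanol. cAMP measured by [3H] radioimmunoassay, expressed as % of forskolin-stimulated adenylate cyclase activity. Duplicate experiments, four wells per concentration; EC50 by curve fit.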

[5] = biological target: T4, 5-hydroxytryptamine receptor 1A (Homo sapiens) (UniProt P08908); test: as §1; assay type: functional, cell-based; method in brief: as §2
T4 sequence (whole entry): T3 sequence (P08908 whole entry)

[6] = biological target: GABA-A receptor; anion channel; test: In vitro inhibition of [3H]flunitrazepam binding to Benzodiazepine receptor of rat cerebral cortex membranes; assay type: cell membranes, Membrane
Method in brief: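 Rat brain membranes (about 100 µg protein) in 25 mM potassium phosphate, pH 7.4, incubated 90 min at 0-4 °C with 0.25 nM [3H]flunitrazepam. Nonspecific binding with 2 µM diazepam. Filtration, scintillation counting, triplicates; Ki by Cheng-Prusoff.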

[7] = biological target: 5-hydroxytryptamine receptor 4 (Rattus norvegicus, UniProt Q62758); test: In vitro inhibition of [3H]GR-113808 binding to 5-hydroxytryptamine 4 receptor of rat striatum membranes; assay type: cell membranes, Membrane
Chain of 5-hydroxytryptamine receptor 4 (Q62758 whole entry): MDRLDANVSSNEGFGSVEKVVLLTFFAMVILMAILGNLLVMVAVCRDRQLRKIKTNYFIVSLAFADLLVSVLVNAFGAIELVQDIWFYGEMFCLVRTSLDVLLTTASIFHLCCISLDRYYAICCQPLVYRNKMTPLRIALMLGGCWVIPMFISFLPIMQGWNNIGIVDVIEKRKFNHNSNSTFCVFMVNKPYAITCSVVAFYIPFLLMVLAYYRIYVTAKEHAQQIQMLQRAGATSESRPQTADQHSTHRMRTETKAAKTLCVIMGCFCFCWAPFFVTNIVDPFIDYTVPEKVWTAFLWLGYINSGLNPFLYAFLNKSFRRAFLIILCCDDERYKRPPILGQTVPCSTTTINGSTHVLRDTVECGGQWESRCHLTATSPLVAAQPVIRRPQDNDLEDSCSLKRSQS
Method in brief: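 Membranes from rat striatum were incubated 30 min at 37 °C with 0.1 nM [3H]GR113808 in 50 mM HEPES, pH 7.4. Nonspecific binding with 30 µM 5-HT. Bound radioactivity counted after GF/B filtration, triplicates. Ki from iterative curve fit via Cheng-Prusoff.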

[8] = biological target: Sodium-dependent serotonin transporter (Rattus norvegicus, UniProt P31652); test: In vitro inhibition of [3H]paroxetine binding to 5-hydroxytryptamine transporter in rat cerebral cortex membranes; assay type: cell membranes, Membrane
Chain of Sodium-dependent serotonin transporter (P31652 whole entry): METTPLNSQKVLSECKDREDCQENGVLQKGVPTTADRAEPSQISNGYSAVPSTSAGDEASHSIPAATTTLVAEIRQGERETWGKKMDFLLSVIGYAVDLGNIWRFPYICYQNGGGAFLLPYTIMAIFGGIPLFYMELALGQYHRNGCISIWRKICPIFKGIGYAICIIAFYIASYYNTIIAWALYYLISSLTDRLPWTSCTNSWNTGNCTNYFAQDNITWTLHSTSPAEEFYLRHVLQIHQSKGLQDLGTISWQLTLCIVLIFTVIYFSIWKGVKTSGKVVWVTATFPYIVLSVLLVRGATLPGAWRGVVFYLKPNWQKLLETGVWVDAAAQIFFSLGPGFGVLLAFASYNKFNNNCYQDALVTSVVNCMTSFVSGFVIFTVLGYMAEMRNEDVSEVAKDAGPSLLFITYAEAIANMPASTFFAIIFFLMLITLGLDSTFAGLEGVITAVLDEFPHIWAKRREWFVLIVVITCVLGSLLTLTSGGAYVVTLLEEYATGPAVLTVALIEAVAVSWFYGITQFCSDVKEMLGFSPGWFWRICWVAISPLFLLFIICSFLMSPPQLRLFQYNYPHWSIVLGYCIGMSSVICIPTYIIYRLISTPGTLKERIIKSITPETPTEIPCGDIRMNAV
Method in brief: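 Rat cortical membranes (about 120 µg protein) incubated 60 min at 25 °C with 0.2 nM [3H]paroxetine. Buffer is Tris-HCl with 20 mM NaCl and 5 mM KCl, pH 7.4. Nonspecific binding with 10 µM fluoxetine. Filtration, scintillation counting, triplicates; Ki by Cheng-Prusoff.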

[9] = biological target: T5, 5-hydroxytryptamine receptor 3A (Rattus norvegicus, UniProt P35563); test: In vitro inhibition of [3H]LY-278584 binding to 5-hydroxytryptamine 3 receptor in rat cerebral cortex membranes; assay type: cell membranes, Membrane
T5 sequence (P35563 whole entry): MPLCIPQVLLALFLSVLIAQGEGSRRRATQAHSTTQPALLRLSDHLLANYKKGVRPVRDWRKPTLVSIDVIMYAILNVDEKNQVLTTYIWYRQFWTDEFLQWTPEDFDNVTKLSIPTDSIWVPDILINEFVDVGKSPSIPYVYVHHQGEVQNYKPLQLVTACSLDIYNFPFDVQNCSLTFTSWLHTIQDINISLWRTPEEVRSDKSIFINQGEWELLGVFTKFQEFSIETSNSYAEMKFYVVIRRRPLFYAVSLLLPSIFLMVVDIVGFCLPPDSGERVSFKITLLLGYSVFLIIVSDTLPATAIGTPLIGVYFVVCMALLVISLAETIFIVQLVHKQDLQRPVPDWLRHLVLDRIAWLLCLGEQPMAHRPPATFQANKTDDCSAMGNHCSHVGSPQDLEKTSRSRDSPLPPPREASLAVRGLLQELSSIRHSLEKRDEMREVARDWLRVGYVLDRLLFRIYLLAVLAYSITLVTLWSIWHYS
Method in brief: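 Sucrose-prepared rat cerebral cortex membranes were incubated 30 min at 25 °C with 0.7 nM [3H]LY278584. Nonspecific binding with 10 µM 5-HT. Filtration and scintillation counting, triplicates; Ki by Cheng-Prusoff.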

[10] = biological target: 5-hydroxytryptamine receptor 7 (Rattus norvegicus, UniProt P32305); test: In vitro inhibition of [3H]5-CT binding to 5-hydroxytryptamine 7 receptor in rat hypothalamus membranes; assay type: cell membranes, Membrane
Chain of 5-hydroxytryptamine receptor 7 (P32305 whole entry): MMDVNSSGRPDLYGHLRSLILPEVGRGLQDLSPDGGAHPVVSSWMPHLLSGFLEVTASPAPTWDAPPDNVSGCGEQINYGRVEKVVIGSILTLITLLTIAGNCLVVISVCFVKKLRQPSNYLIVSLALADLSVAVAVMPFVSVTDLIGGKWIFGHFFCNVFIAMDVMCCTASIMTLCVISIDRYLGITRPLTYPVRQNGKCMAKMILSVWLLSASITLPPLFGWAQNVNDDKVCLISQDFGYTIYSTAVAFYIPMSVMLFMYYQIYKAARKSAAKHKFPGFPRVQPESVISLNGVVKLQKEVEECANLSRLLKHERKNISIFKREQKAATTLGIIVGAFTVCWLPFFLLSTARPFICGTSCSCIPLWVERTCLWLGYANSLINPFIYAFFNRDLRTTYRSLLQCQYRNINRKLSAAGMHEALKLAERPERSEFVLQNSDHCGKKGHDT
Method in brief: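 Rat hypothalamus membranes were incubated 120 min at 23 °C with 0.5 nM [3H]-5-CT. Nonspecific binding with 10 µM 5-HT. Filtration and scintillation counting, triplicates, 2-4 experiments. Ki from curve fit by Cheng-Prusoff.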

Structure (SMILES)	Ki [1]	also measured
CCS(=O)(=O)Nc1cccc(N2CCN(CCCCN3C(=O)C4CCCN4C3=O)CC2)c1 (configuration not stated)	> 1 µM	
C[C@@H]1CN(c2cccc3ccccc23)CCN1CCCCN1CC(=O)N2CCC[C@@H]2C1=O	0.0201 µM	
O=C1C2CCCCN2C(=O)N1CN1CCN(c2cccc3ccccc23)CC1 (configuration not stated)	> 1 µM	
O=C1C2CCCN2C(=O)CN1CCCCN1CCN(c2cccc3ccccc23)CC1 (configuration not stated)	0.008 µM	
O=C1C2CCCN2C(=O)N1CCCCN1CCN(c2cccc3[nH]cnc23)CC1 (configuration not stated)	0.0194 µM	
C[C@H]1CN(c2cccc3ccccc23)CCN1CN1CC(=O)N2CCC[C@H]2C1=O	> 1 µM	
C[C@@H]1CN(c2cccc3ccccc23)CCN1CN1CC(=O)N2CCC[C@@H]2C1=O	> 1 µM	
O=C1[C@H]2CCCN2C(=O)CN1CN1CCN(c2cccc3ccccc23)CC1	> 1 µM	Ki [2]: 0.0046 µM
O=C1[C@@H]2CCCN2C(=O)CN1CN1CCN(c2cccc3c2CC=COO3)CC1	> 1 µM	Ki [2]: 0.0123 µM
O=C1C2CCCCN2C(=O)N1CN1CCN(c2cccc3c2OCCO3)CC1 (configuration not stated)	> 1 µM	
O=C1C2CCCN2C(=O)CN1CN1CCN(c2cccc3c2CC=COO3)CC1 (configuration not stated)	> 1 µM	Ki [2]: 0.0116 µM
C[C@H]1CN(c2cccc3ccccc23)CCN1CN1CC(=O)N2CCC[C@@H]2C1=O	> 1 µM	
O=C1C2CCCN2C(=O)N1CN1CCN(c2cccc3ccccc23)CC1 (configuration not stated)	> 1 µM	
O=C1C2CCCN2C(=O)CN1CN1CCN(c2cccc3ccccc23)CC1 (configuration not stated)	> 1 µM	Ki [2]: 0.0067 µM
O=C1[C@@H]2CCCN2C(=O)CN1CN1CCN(c2cccc3ccccc23)CC1	> 1 µM	Ki (D(2) dopamine receptor): 0.192 µM; Ki [3]: 0.0135 µM; EC50 [4]: 0.15 µM; Maximal effect [5]: 90.3%; Ki [6]: > 10 µM; Ki [7]: > 10 µM; Ki [2]: 0.0041 µM; Ki [8]: 0.976 µM; Ki [9]: 0.0089 µM; Ki [10]: 0.101 µM
C[C@H]1CN(c2cccc3ccccc23)CCN1CCCCN1CC(=O)N2CCC[C@H]2C1=O	0.0344 µM	
C[C@@H]1CN(c2cccc3ccccc23)CCN1CN1CC(=O)N2CCC[C@H]2C1=O	> 1 µM	
O=C1C2CCCN2C(=O)N1CN1CCN(c2cccc3[nH]cnc23)CC1 (configuration not stated)	> 10 µM	
